# Compound activity (PubChem)
# VLA-4 inh = inhibition in human VLA-4 binding assay, primary screen, VLA-4 allosteric modulator project, MLPCN library, flow cytometry, VLA-4 expressing cells | Integrin alpha-4 (Homo sapiens), P13612 | ligand binding flow cytometry | inhibition, % (about 7 µM as worked out from the volumes in the protocol) | hit rate 0.2% among 330,000; in the data active = inhibition above about 50%
# Granule exo inh = LAMP-1 surface exposure blockers, TALL-104 cells – cell-based, flow cytometry, MLPCN library, primary screen; TALL-104 LAMP-1 surface exposure; cells stimulated with thapsigargin and PMA; hit rate 0.66% among 360,000; inhibition, % at 10 µM;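 active = inhibition above about 55%, limit read from the data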
# MT1-MMP act inh = blockers of MT1-MMP proenzyme processing, primary screen, HT1080 RFP-PRO-GFP cells, GFP/RFP fluorescence; GFP/RFP ratio change, % at 20 µM; hit rate 0.061% among 360,000; Matrix metalloproteinase-14 (Homo sapiens), P50281; GFP/RFP ratio fluorescence, overnight; percent of plate control window, DMSO zero; AID 651647, 2012;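 active = GFP/RFP ratio change of at least 30% with cell ATP level not reduced by more than half and red fluorescence within 50% of control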
#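 Read-out: GFP/RFP fluorescence ratio; Test system: RFP-PRO-GFP reporter HT1080 cells; Compound dosing: single-point 20 µM compound, 1% DMSO; Times: overnight compound exposure at 37 °C.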
# DAGLB inh = DAGLB lipase inhibitors, primary screen, biochemical, fluorescence, HTS | Diacylglycerol lipase-beta (Homo sapiens), Q8NCG7 | HEK293T DAGLB membrane lysate, EnzChek fluorogenic substrate | inhibition, % at 5.17 µM | hit rate 0.059% among 340,000 | AID 504411, 2011; in the data active = inhibition above about 34%
# ABCB6 inh 2 = ABCB6 transporter inhibitors, primary screen, K562-ABCB6 cells, flow cytometry, MLPCN library; ATP-binding cassette sub-family B member 6 (Homo sapiens), Q9NP58; fluorescence ratio to DMSO, % at 10 µM; AID 602162, 2011; K562-ABCB6 porphyrin accumulation, 1 h; hits give low values; hit rate 0.19% among 360,000;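 active = fluorescence ratio to DMSO below 75%, the collection mean minus 3 SD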;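 also: signal is porphyrin accumulated inside mitochondria; lower ratio means ABCB6 inhibition with less porphyrin fluorescence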
# Target sequence (Q9NP58 whole entry, looked up): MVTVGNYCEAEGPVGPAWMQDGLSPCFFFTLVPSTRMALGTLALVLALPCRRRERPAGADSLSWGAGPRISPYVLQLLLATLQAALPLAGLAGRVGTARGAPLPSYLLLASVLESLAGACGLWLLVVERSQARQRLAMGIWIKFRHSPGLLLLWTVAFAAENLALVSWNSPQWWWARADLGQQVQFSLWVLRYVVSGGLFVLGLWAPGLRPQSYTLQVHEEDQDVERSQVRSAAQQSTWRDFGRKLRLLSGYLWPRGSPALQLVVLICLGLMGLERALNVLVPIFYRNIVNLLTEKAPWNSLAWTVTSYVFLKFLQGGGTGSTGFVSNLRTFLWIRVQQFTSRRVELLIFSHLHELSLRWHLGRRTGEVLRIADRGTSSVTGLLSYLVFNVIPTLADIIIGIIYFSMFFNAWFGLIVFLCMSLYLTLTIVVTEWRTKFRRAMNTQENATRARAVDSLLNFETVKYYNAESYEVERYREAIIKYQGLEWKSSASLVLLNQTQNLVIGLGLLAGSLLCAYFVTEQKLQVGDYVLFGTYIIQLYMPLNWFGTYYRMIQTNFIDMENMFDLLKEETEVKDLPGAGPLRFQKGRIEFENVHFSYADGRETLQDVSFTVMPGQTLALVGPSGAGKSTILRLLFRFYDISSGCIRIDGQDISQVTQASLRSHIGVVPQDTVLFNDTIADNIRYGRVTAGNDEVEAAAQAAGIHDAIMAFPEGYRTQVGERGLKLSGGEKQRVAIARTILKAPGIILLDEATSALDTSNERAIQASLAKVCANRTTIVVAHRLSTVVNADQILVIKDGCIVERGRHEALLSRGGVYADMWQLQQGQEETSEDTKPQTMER
# FGF22 binding = binders of human FGF22 protein, primary screen, FGF22 synaptogenesis inhibitor project, biophysical, thermal shift, single point; AID 651658, 2012; hit rate 1.5% among 340,000; Fibroblast growth factor 22 (Homo sapiens), Q9HCT0; activity (Tm shift, normalised), % at 9.99 µM; recombinant FGF22 thermal shift, SYPRO orange fluorescence; percent of sucrose octasulfate shift, DMSO zero;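 active = mean Tm shift, scaled 0 neutral to 100 positive control, at about 1.3% or above, every replicate too, limit read from the data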
# Numbers stand for hits; . = inactive; / = no result shown; ! = not confirmed by another sample. Shown are actives, neighbours in structure and some others; about 2% of the full set was active somewhere.
SMILES,VLA-4 inh,Granule exo inh,MT1-MMP act inh,DAGLB inh,ABCB6 inh 2,FGF22 binding
O=C(COc1ccc(S(=O)(=O)N2CCOCC2)cc1)NCCc1ccc(Cl)cc1,/,.,.,.,.,43
Cn1c(-c2ccccc2)c[n+]2c1-c1ccccc1C2,.,.,.,.,.,45
OCc1ccccc1-c1cnc2cccnn12,/,.,.,/,.,55
CC(C)C(=O)NC(=S)/C=C1/N(C)c2ccccc2C1(C)C,.,.,.,.,.,.
COc1ccc2c3c([nH]c2c1)[C@@H](CO)N(C(=O)CC1CC1)CC31CN(Cc2ccncc2)C1,/,/,/,/,/,.
COc1ccc(S(=O)(=O)N2CCOCC2)cc1NC(=O)C1CCCN1C(=O)c1cccs1 (centres undefined),.,.,.,.,.,.
O=C(O)c1cccc(N/N=C/C2=C(Cl)c3cc(Cl)ccc3SC2)c1,/,.,.,.,.,43
COc1ccc(CN(C)C[C@H]2OCCCC[C@H](C)Oc3ccc(NS(=O)(=O)c4ccc(OC)cc4)cc3C(=O)N([C@@H](C)CO)C[C@@H]2C)cc1,/,/,/,/,/,.
CCN(CC)C(=O)[C@H]1C[C@@H]2[C@H](C[C@@H](c3ccccc3)[C@H]1C)N(c1ccc(F)cc1)C(=O)N2CCCOc1ccccc1,/,/,/,/,/,43
COc1ccc(CNC(=O)COc2ccc(S(=O)(=O)N3CCOCC3)cc2)cc1,.,.,.,.,.,.
CCN1C=C(C(C)=O)C(=O)CC1,/,.,.,.,.,43
COCCN(C(=S)Nc1ccccc1C)C(C)c1ccco1 (centres undefined),.,.,.,.,.,43.2
O=C1C(Br)=C(c2ccccc2)C(c2ccccc2)=C1c1ccccc1,/,106,.,.,.,/
O/N=C/c1ccccc1Oc1ccc(Cl)cc1,.,.,.,.,.,.
COCC(=O)O[C@]1(CCN(C)CCCc2nc3ccccc3[nH]2)CCc2cc(F)ccc2[C@@H]1C(C)C,.,63,.,.,.,.
NNC(=O)c1ccccc1-n1cccc1,.,.,.,.,.,43
COc1ccc(S(=O)(=O)Nc2c(C)nc3nc[nH]n3c2=O)cc1,.,.,.,.,.,43
Cc1ccc(-c2ccc3c(c2)O[C@@H](CN(C)C(=O)Nc2ccc(F)cc2)[C@H](C)CN([C@@H](C)CO)S3(=O)=O)cc1,/,/,/,/,/,.
Cn1cnnc1Sc1cc(N2CCN(S(=O)(=O)c3ccccc3)CC2)ccc1[N+](=O)[O-],.,.,.,.,.,44.7
CO[C@@H]1CN(C)C(=O)c2ccc(NS(C)(=O)=O)cc2OC[C@H](C)N(CC2CCCCC2)C[C@H]1C,/,/,/,/,/,.
COCC#Cc1ccc2c(c1)O[C@H](CN(C)S(=O)(=O)c1cccc(F)c1)[C@H](C)CN([C@H](C)CO)S2(=O)=O,/,/,/,/,/,.
C[C@@H]1CN([C@H](C)CO)C(=O)c2cc(NC(=O)C3CCCCC3)ccc2O[C@@H]1CN(C)C(=O)Nc1cccc2ccccc12,/,/,/,/,/,.
C[C@H]1CCCCO[C@@H](CN(C)C(=O)C2CCCCC2)[C@@H](C)CN([C@@H](C)CO)C(=O)c2cc(NC(=O)Cc3ccccc3)ccc2O1,/,/,/,/,/,1.9
CN1CCN(Cc2nc3ccccc3c(=O)n2Cc2nc(-c3ccc4ccccc4c3)cs2)CC1,.,65!,.,.,.,.
C=CCn1c(Sc2ncc([N+](=O)[O-])s2)n[nH]c1=O,.,57.9,.,.,.,.
SMILES,VLA-4 inh,Granule exo inh,MT1-MMP act inh,DAGLB inh,ABCB6 inh 2,FGF22 binding
Fc1ccc(NC(=S)NCCN2CCOCC2)c(F)c1F,.,.,.,.,.,43
Cc1cc(N2CCOCC2)n2nc(C)c(-c3ccccc3)c2n1,.,.,.,.,.,/
CCOc1cc(/C=N/NC(=O)c2cccnc2)cc(Br)c1OCC(N)=O,.,.,.,.,.,43.7
N#CC1=C(c2ccccc2)/C(=C/c2ccccc2)OC1=O,.,66,.,.,.,/
COC(=O)c1cn(CCNC(=O)Nc2ccccc2)nn1,/,/,/,/,/,.
OC[C@@H]1[C@H](c2ccc(-c3ccc(F)cc3)cc2)[C@@H]2CN(Cc3ccccn3)CCCCN12,/,/,/,/,/,.
O=C(COC(=O)c1ccc2ccccc2n1)Nc1cccc(S(=O)(=O)NC2=NCCCCC2)c1,.,.,.,.,.,43.2
CCC(=O)Nc1ccc(C(=O)Nc2ccc(Br)cc2F)cc1,.,.,.,.,.,43.5
C[C@H](CO)N1C[C@H](C)[C@@H](CN(C)Cc2ccc(C(=O)O)cc2)Oc2ccc(NS(=O)(=O)c3ccc(F)cc3)cc2CC1=O,/,/,/,/,/,.
COc1ccc(N=Cc2ccccc2O)cc1,/,.,.,.,.,/
O=C(c1ccccc1)c1cccs1,.,.,.,.,.,43
O=C(O)c1ccccc1C(=O)c1cccs1,.,.,.,.,.,/
CCc1nc2ccc(C(=O)Nc3cc(-c4ccccc4)ccc3OC)cn2c1N(C)Cc1nccs1,/,.,.,/,.,43
COCC#Cc1cnc2c(c1)C(=O)N([C@H](C)CO)C[C@H](C)[C@H](CN(C)C(=O)Nc1ccccc1F)O2,/,/,/,/,/,.
O=C(Cc1ccccc1F)Nc1cc(S(=O)(=O)N2CCCC2)ccc1Cl,.,.,.,.,.,.
CN(C)C(=O)c1ccc(-c2ccc([C@H]3[C@@H](CO)N4CCCCN(C(=O)C5CCCC5)C[C@H]34)cc2)cc1,/,/,/,/,/,.
Cc1cccc(N2C(=O)CC(Sc3nc(C)cc(C)n3)C2=O)c1 (centres undefined),.,.,.,.,.,/
CCC(=O)N(c1ccc(C(=O)O)cc1)c1nc(-c2ccc(OC)cc2)c(C)s1,.,.,.,.,.,44
CCNc1c(C(=O)O)ccc2c1C(=O)c1ccccc1C2=O,.,.,.,.,.,/
CC(=O)c1ccccc1NC(=O)COC(=O)c1ccccc1NC(=O)c1ccccc1,.,.,.,.,.,16
